Test results from ChEMBL document CHEMBL1157110, “Hopane-type triterpenes and binaphthopyrones from the scale insect pathogenic fungus Aschersonia paraphysata BCC 11964” (J Nat Prod, 2010).
Where a name gives a salt, the structure may show the parent alone. The source made the active and inactive calls. The rule behind the calls is not given here.

Tests used:
NCI-H187 = assay: Cytotoxicity against human NCI-H187 cells after 45 hrs by resazurin microplate assay; format: functional, cell-based; conditions: NCI-H187, 45 h
Plasmodium falciparum = assay: Antimalarial activity against Plasmodium falciparum K1 after 24 hrs by [G-3H]hypoxanthine uptake assay; format: functional, organism-based; conditions: K1, 24 h
How it was run: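 Multidrug-resistant K1 strain, microculture radioisotope technique. Samples dissolved in DMSO as a 10 mg/mL stock, then diluted with water before testing. IC50 reported.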

KB = assay: Cytotoxicity against human KB cells after 45 hrs by resazurin microplate assay; format: functional, cell-based
MCF7 = assay: Cytotoxicity against human MCF7 cells after 45 hrs by resazurin microplate assay; format: functional, cell-based; conditions: MCF7, 45 h
Vero = assay: Cytotoxicity against african green monkey Vero cells by green fluorescent protein microplate assay; format: cell-based; conditions: Chlorocebus sabaeus
[1] = system: Mycobacterium tuberculosis; assay: Antituberculosis activity against Mycobacterium tuberculosis; format: functional, organism-based

| Compound | IC50 (NCI-H187) [µM] | IC50 (Plasmodium falciparum) [µM] | IC50 (KB) [µM] | IC50 (MCF7) [µM] | IC50 (Vero) [µM] | Activity [1] |
| --- | --- | --- | --- | --- | --- | --- |
| CC(C)C1=C2CC[C@]3(C)[C@H]([C@H](O)C[C@@H]4[C@@]5(C)CCCC(C)(C)[C@@H]5CC[C@]43C)[C@@]2(C)CC1 | > 118 | > 23 | > 118 | > 118 | > 118 | inactive |
| CC(C)C1=C2CC[C@]3(C)[C@H]([C@H](O)C[C@@H]4[C@@]5(C)CCCC(C)(C)[C@@H]5[C@@H](O)C[C@]43C)[C@@]2(C)CC1 | > 113 | 15 | > 113 | > 113 | > 113 | inactive |
| C[C@H]1[C@@H](O)O[C@@H]2O[C@@]3(C)CC[C@H]4[C@H](C)CC[C@@H]1[C@@]24OO3 [ARTENIMOL] | – | 0.0046 | – | – | – | – |
| CC1Cc2cc3c(-c4c(O)cc(O)c5c(O)c6c(cc45)CC(C)OC6=O)c(O)cc(O)c3c(O)c2C(=O)O1 (centres undefined) [ASCHERNAPHTHOPYRONE A] | 4.5 | 7.3 | 17 | 87 | > 96 | inactive |
| CC1Cc2cc3cc(O)c(-c4c(O)cc5cc6c(c(O)c5c4O)C(=O)OC(C)C6)c(O)c3c(O)c2C(=O)O1 (centres undefined) [ASCHERNAPHTHOPYRONE B] | 95 | > 19 | > 96 | 79 | 52 | inactive |
| COc1cccc2c1C(=O)c1c(O)c3c(c(O)c1C2=O)C[C@@](O)(C(=O)CO)C[C@@H]3O[C@H]1C[C@H](N)[C@H](O)[C@H](C)O1 [DOXORUBICIN HYDROCHLORIDE] | 0.086 | – | – | – | – | – |
| Cc1c2ccncc2c(C)c2c1[nH]c1ccccc12 [ELLIPTECINE] | 1.5 | – | – | – | 3.8 | – |
| CC(C)C1=C2CC[C@]3(C)[C@H](CC[C@@H]4[C@@]5(C)CCCC(C)(C)[C@@H]5[C@@H](O)C[C@]43C)[C@@]2(C)CC1 [ZEORININ] | > 118 | > 23 | > 118 | > 118 | > 118 | inactive |
